The values that follow come from ChEMBL document CHEMBL1144173, “1-Benzylbenzimidazoles: the discovery of a novel series of bradykinin B(1) receptor antagonists” (Bioorg Med Chem Lett, 2008).

Data set [1] in a line: Oral bioavailability in rat at 10 mg/kg. Format: ADME, organism-based. To be noted: in vivo.
Data set [2] concerns the target T1, B1 bradykinin receptor (Rattus norvegicus, UniProt P97583).
T1 sequence (P97583 whole entry): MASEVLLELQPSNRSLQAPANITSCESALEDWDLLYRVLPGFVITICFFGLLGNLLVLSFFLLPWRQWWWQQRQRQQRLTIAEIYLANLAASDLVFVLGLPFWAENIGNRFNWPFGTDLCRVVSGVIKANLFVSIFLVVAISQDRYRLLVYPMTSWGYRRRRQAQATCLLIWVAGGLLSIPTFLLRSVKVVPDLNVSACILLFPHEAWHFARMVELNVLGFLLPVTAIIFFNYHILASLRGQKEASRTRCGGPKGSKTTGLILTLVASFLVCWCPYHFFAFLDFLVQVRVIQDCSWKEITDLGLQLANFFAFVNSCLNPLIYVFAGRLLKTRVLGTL
As to the kind of experiment: Antagonist activity at rat bradykinin B1 receptor. Format: functional. Put shortly: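 Rat B1 receptor tested in the same way as the cynomolgus assay: FLIPR Ca2+ transients with inhibition of DAKD-induced fluorescence measured across multiple compound concentrations to derive functional IC50.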

Data set [3] has as its target T2, B1 bradykinin receptor (Homo sapiens, UniProt P46663).
T2 sequence (P46663 whole entry): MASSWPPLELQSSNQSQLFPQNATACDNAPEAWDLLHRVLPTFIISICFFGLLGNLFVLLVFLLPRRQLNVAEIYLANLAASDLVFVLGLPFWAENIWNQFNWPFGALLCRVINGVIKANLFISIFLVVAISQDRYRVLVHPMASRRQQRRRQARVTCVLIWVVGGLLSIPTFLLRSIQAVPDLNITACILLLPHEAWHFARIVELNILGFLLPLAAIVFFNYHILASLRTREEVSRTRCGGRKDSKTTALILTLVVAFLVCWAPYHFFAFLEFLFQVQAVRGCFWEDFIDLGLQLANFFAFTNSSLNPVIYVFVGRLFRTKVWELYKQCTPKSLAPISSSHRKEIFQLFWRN
As to the kind of experiment: Inhibition of human bradykinin B1 receptor.

The test system of data set [4] is MDCK. Put plainly: Ratio of permeability from basolateral to apical over apical to basolateral side of MDCK cells expressing MDR1. Format: ADME, cell-based, Canis lupus familiaris. To be noted: dog. Put shortly:
(§1)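 MDR1-transfected MDCK cell monolayer. Apparent permeability (Papp) measured in the apical-to-basolateral and basolateral-to-apical directions. The A-to-B Papp is reported as passive permeability, and the efflux ratio is Papp(B→A)/Papp(A→B).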

For data set [5], the target named is T3, B1 bradykinin receptor (Macaca fascicularis, UniProt Q3BCU0).
T3 sequence (Q3BCU0 whole entry): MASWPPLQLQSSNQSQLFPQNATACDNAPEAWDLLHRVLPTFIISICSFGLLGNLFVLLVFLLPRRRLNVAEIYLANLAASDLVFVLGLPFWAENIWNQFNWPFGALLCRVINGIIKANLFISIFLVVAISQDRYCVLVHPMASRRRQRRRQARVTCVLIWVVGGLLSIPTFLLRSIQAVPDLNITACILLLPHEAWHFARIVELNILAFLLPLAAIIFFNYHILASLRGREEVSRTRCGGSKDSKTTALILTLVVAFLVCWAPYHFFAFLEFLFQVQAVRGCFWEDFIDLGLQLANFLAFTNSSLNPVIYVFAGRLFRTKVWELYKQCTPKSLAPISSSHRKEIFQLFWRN
As to the kind of experiment: Antagonist activity at Cynomolgus monkey bradykinin B1 receptor expressed in CHO cells assessed as calcium transient by FLIPR assay. Format: functional, cell-based.

In data set [6] the test system is MDR1. As to the kind of experiment: Passive permeability from apical to basolateral side of MDCK cells expressing MDR1. Format: ADME, cell-based, Canis lupus familiaris. To be noted: dog. Put shortly: as §1
The test system of data set [7] is MDCK. Put plainly: Ratio of permeability from basolateral to apical over apical to basolateral side of MDCK cells expressing MDR1 in presence of cyclosporine. The data set is classed as ADME, cell-based, Canis lupus familiaris. To be noted: dog. Put shortly:
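MDR1-transfected MDCK monolayer run with 25 µM cyclosporine as P-gp inhibitor. Efflux ratio is Papp basolateral-to-apical divided by Papp apical-to-basolateral.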

Data set [8] in a line: Aqueous solubility at pH 7.4. The data set is classed as physicochemical.
Data set [9] deals with Liver microsomes. As to the kind of experiment: Metabolic stability in rat liver microsomes at 1 uM after 10 mins by LC-MS analysis in presence of NADPH. Format: ADME, Microsome. Put shortly: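 Pooled male rat liver microsomes at 0.5 mg/ml with compound at 1 µM, 37 °C. Reaction started with NADPH, and aliquots taken at 0 and 10 min. Percent parent remaining is the 10-min/0-min signal ratio, corrected by internal standard recovery.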
For orientation: Microsomes from liver hold many membrane-bound enzymes, among them those of drug oxidation.

In brackets after ≈: the same amount, converted by molar mass.

As a reminder, the bioavailability is the share of a dose that reaches the circulation, judged against a reference dose that is usually intravenous. The term Ki denotes a measure of affinity in units of concentration, obtained from inhibition or displacement. In [1], `CCCN1C(=O)C(NC(=O)Nc2ccc(N3CCN(c4ccncc4)CC3)cc2)N=C(CCc2ccccc2)c2ccccc21` (stereo not given) gave a bioavailability below 4%. In addition, the Ki in data set [2] was found to be 0.92 nM; in [3] it was 0.59 nM.
In general, IC50 refers to the concentration that gives 50% inhibition. The Papp A→B is how fast a substance crosses the layer from the apical side. On to `CN(Cc1ccc(C#N)cc1)C(=O)CNC(=O)c1nc2ccccc2n1Cc1ccccc1`, for which the Ratio in [4] amounted to 3. Also, the IC50 in data set [5] was above 5000 nM. In data set [6], this compound showed a Papp A→B of 7 ×10⁻⁶ cm/s.
As for `CN1CCC(N2CCN(C(=O)[C@H]3CCCN3C(=O)c3nc4ccccc4n3Cc3ccccc3)CC2)CC1`, the IC50 in data set [5] turned out to be 3220 nM.
Turning to `CN1CCC(N2CCN(C(=O)[C@@H]3CCCN3C(=O)c3nc4ccccc4n3Cc3ccccc3)CC2)CC1`, the IC50 in data set [5] stood at 884 nM.
For `CN(Cc1ccc(C(N)=O)cc1)C(=O)CNC(=O)c1nc2ccccc2n1Cc1ccccc1`, in data set [5], the IC50 is above 5000 nM.
Turning to `O=C(CCNC(=O)c1nc2ccccc2n1Cc1ccccc1)Nc1ccc2nc[nH]c2c1`, the IC50 in data set [5] is 744 nM.
As to `CCN(CC(=O)N1CCN(c2ccncc2)CC1)Cc1nc2ccccc2n1Cc1ccccc1`, the IC50 in data set [5] was above 5000 nM.
As for `CCN(CC(=O)N1CCN(C2CCN(C)CC2)CC1)Cc1nc2ccccc2n1Cc1ccccc1`, the IC50 in data set [5] was above 5000 nM.
On the same count and under the same terms, with `O=C(NCCC(=O)N1CCC2(CCOCC2)CC1)c1nc2ccccc2n1Cc1ccccc1` the figure was 1990 nM.
With `CN1CCC2(CCN(C(=O)CCNC(=O)c3nc4ccccc4n3Cc3ccccc3)CC2)C1`, the IC50 in data set [5] turned out to be 2910 nM.
Consider `O=C1NCC2(CCN(C(=O)CCNC(=O)c3nc4ccccc4n3Cc3ccccc3)CC2)O1`, for which the IC50 in [5] was above 5000 nM.
As for `CN1CCC(N2CCN(C(=O)C3CCN(C(=O)c4nc5ccccc5n4Cc4ccccc4)CC3)CC2)CC1`, the IC50 in [5] came to 4020 nM.
On the same count and under the same terms, the value for `CN(Cc1ccc(C2=NCCN2)cc1)C(=O)C1CCN(C(=O)c2nc3ccccc3n2Cc2ccccc2)CC1` was 188 nM; that for `O=C(NCCC(=O)N1CCN(c2ccncc2)CC1)c1nc2ccccc2n1Cc1ccccc1` was 962 nM.
For the compound `CN(Cc1ccc(C2=NCCN2C)cc1)C(=O)CNC(=O)c1nc2ccccc2n1Cc1ccccc1`, in data set [5], the IC50 is 14 nM.
In the case of `Cc1nc(-c2ccc(CN(C)C(=O)CNC(=O)c3nc4ccccc4n3Cc3ccccc3)cc2)no1`, in data set [5], the IC50 amounted to 718 nM.
As to `CN(Cc1ccc(C2=NCCN2)cc1)C(=O)CCNC(=O)c1nc2ccccc2n1Cc1ccccc1`, the IC50 in [5] was 54 nM.
Regarding `O=C(c1nc2ccccc2n1Cc1ccccc1)N1CCN(c2ccncc2)CC1`, the IC50 in data set [5] was above 5000 nM.
Regarding `CN(Cc1ccc(-n2ccnc2)cc1)C(=O)CNC(=O)c1nc2ccccc2n1Cc1ccccc1`, in data set [5], the IC50 is 626 nM.
On the same count and under the same terms, with `CN1CCC(N2CCN(C(=O)c3nc4ccccc4n3Cc3ccccc3)CC2)CC1` the figure was above 5000 nM; with `CCC(NC(=O)c1nc2ccccc2n1Cc1ccccc1)C(=O)N1CCN(C2CCN(C)CC2)CC1` (stereo not given), 1300 nM.
`CC(C)N(CC(=O)N1CCN(c2ccncc2)CC1)C(=O)c1nc2ccccc2n1Cc1ccccc1`: the IC50 in [5] is above 5000 nM.
Regarding `O=C(CCNC(=O)c1nc2ccccc2n1Cc1ccccc1)Nc1ccc2cn[nH]c2c1`, the IC50 in [5] amounted to 524 nM.
On the same count and under the same terms, with `CN(Cc1ccc(CN2CCCCC2)cc1)C(=O)CNC(=O)c1nc2ccccc2n1Cc1ccccc1` the figure was 196 nM.
Turning to `CN(Cc1ccc(C2=NCCN2)cc1)C(=O)CNC(=O)c1nc2ccccc2n1Cc1ccccc1`, the Ratio in data set [4] was found to be 23; in [7] it was 1.5. Moreover, the IC50 turned out to be 5 nM in data set [5] and 155 nM in data set [2]. In addition, the Papp A→B in [6] was found to be 1 ×10⁻⁶ cm/s.
In the case of `CCC(NC(=O)c1nc2ccccc2n1Cc1ccccc1)C(=O)N1CCN(c2ccncc2)CC1` (stereo not given), the IC50 in data set [5] is above 5000 nM.
In the case of `CCCN(CC(=O)N1CCN(c2ccncc2)CC1)C(=O)c1nc2ccccc2n1Cc1ccccc1`, the results for the IC50 in [5] and in [2] were 355 nM and 396 nM, respectively.
As for `CCCN(CC(=O)N1CCN(C2CCN(C)CC2)CC1)C(=O)c1nc2ccccc2n1Cc1ccccc1`, the IC50 in [5] was 18 nM; in data set [2] it was 23 nM.
On to `CN1CCC(N2CCN(C(=O)CCNC(=O)c3nc4ccccc4n3Cc3ccccc3)CC2)CC1`, for which the IC50 in [5] came to 601 nM.
Turning to `CN(Cc1ccc(-c2ccccn2)cc1)C(=O)CNC(=O)c1nc2ccccc2n1Cc1ccccc1`, in [5], the IC50 amounted to 407 nM.
Consider `CN(Cc1ccc(-c2nccs2)cc1)C(=O)CNC(=O)c1nc2ccccc2n1Cc1ccccc1`, for which the IC50 in data set [5] was 1170 nM.
For `CN(Cc1ccc(-c2cc[nH]n2)cc1)C(=O)CNC(=O)c1nc2ccccc2n1Cc1ccccc1`, in data set [5], the IC50 came out at 2130 nM.
With `O=C(CCNC(=O)c1nc2ccccc2n1Cc1ccccc1)Nc1ccc(C2=NCCN2)nc1`, the Ratio in [4] is 42. Moreover, the values for the IC50 in data set [5] and in [2] were 2 nM and 0.8 nM, respectively.
As to `O=C(NCC(=O)N1CCN(c2ccncc2)CC1)c1nc2ccccc2n1Cc1ccccc1`, the figures for the IC50 in [5] and in [2] were 310 nM and 417 nM, respectively.
For the compound `CN(Cc1ccc(-c2nnn[nH]2)cc1)C(=O)CNC(=O)c1nc2ccccc2n1Cc1ccccc1`, the IC50 in [5] is above 5000 nM.
On the same count and under the same terms, with `CN(CC(=O)N1CCN(c2ccncc2)CC1)C(=O)c1nc2ccccc2n1Cc1ccccc1` the figure was 1180 nM; with `CCN(CC(=O)N1CCN(c2ccncc2)CC1)C(=O)c1nc2ccccc2n1Cc1ccccc1`, 278 nM.
With `CC(C)N(CC(=O)N1CCN(C2CCN(C)CC2)CC1)C(=O)c1nc2ccccc2n1Cc1ccccc1`, the IC50 in data set [5] came out at 465 nM.
Consider `CCN(CC(=O)N(C)Cc1ccc(C2=NCCN2)cc1)C(=O)c1nc2ccccc2n1Cc1ccccc1`, for which the values for the IC50 in [5] and in [2] were 6 nM and 345 nM, respectively.
Regarding `O=C([C@H]1CCCN1C(=O)c1nc2ccccc2n1Cc1ccccc1)N1CCN(c2ccncc2)CC1`, the concentration for half-maximal inhibition (IC50) in data set [5] worked out at 4070 nM.
As for `O=C([C@@H]1CCCN1C(=O)c1nc2ccccc2n1Cc1ccccc1)N1CCN(c2ccncc2)CC1`, in data set [5], the IC50 was above 5000 nM.
As to `CN(C)C(=O)c1ccc(CN(C)C(=O)CNC(=O)c2nc3ccccc3n2Cc2ccccc2)cc1`, the IC50 in data set [5] is above 5000 nM.
On the same count and under the same terms, with `CN1CCC(N2CCN(C(=O)CN(C)C(=O)c3nc4ccccc4n3Cc3ccccc3)CC2)CC1` the figure was 268 nM.
With `CN1CCC2(CC1)CCN(C(=O)CCNC(=O)c1nc3ccccc3n1Cc1ccccc1)CC2`, the IC50 in data set [5] is above 5000 nM.
Still for that read-out and setting: the value for `CN(Cc1ccc(-c2ncccn2)cc1)C(=O)CNC(=O)c1nc2ccccc2n1Cc1ccccc1` was 330 nM.
For the compound `CN1CCC(N2CCN(C(=O)CNC(=O)c3nc4ccccc4n3Cc3ccccc3)CC2)CC1`, the IC50 in data set [5] was 686 nM.
Compound `Cc1c(C(=O)NCCC2CCN(C3CCN(C)CC3)CC2)n[nH]c1NC(=O)c1ccccc1Cl` yielded an IC50 in [3] of 1.8 nM.
As to `O=C(c1nc2ccccc2n1Cc1ccccc1)N1CCC(C(=O)N2CCN(c3ccncc3)CC2)CC1`, the IC50 in data set [5] was 2310 nM.
On to `CN(Cc1ccc(C2=NCCN2)cc1)C(=O)c1nc2ccccc2n1Cc1ccccc1`, for which the IC50 in [5] was 1020 nM.
The solubility is how much of the substance goes into solution per volume. With `CCN(CC(=O)N1CCN(C2CCN(C)CC2)CC1)C(=O)c1nc2ccccc2n1Cc1ccccc1`, in data set [4], the Ratio is 55. For the same compound, the results for the IC50 in [5] and in [2] were 16 nM and 15 nM, respectively. Moreover, the bioavailability in data set [1] was below 5%. Also, in data set [8], the concentration in solution (solubility) came to 120 µg/mL (≈ 239 µM). In addition, the Stability entry in data set [9] is recorded as “Stable”. The Papp A→B in data set [6] is 0.6 ×10⁻⁶ cm/s.
